For data set [1], the system named is HepG2. Kind of data set: Cytotoxicity against human HepG2 cells assessed as reduction in cell viability after 48 hrs by MTT assay. Format: functional, cell-based. Conditions: HepG2, 48 h. A digest of the protocol:
(§1)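 Cells at 3–4 × 10⁴/mL in DMEM + 10% FBS, pre-incubated 24 h in 5% CO₂. Then exposed 48 h to serial dilutions at 1, 5, 10, 20 and 50 µM; final DMSO <0.1%. MTT (5 mg/mL solution) added for 4 h at 37 °C, supernatant removed, formazan dissolved in DMSO, colorimetric read-out.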
(In general: Tetrazolium assays rely on reduction of a dye to a coloured formazan, in cell work by metabolically active cells.)

Data set [2] deals with CNE-2. Kind of data set: Cytotoxicity against human CNE2 cells assessed as reduction in cell viability after 48 hrs by MTT assay. The data set is classed as functional, cell-based. The conditions noted are these: CNE-2, 48 h. A digest of the protocol: as §1
Data set [3] concerns A549. Description: Cytotoxicity against human A549 cells assessed as reduction in cell viability after 48 hrs by MTT assay. Format: functional, cell-based. The conditions noted are these: A549, 48 h. In short, it runs like this:
as §1

In data set [4] the target is T1, DNA topoisomerase 1 (Homo sapiens) (UniProt P11387).
T1 sequence (whole entry): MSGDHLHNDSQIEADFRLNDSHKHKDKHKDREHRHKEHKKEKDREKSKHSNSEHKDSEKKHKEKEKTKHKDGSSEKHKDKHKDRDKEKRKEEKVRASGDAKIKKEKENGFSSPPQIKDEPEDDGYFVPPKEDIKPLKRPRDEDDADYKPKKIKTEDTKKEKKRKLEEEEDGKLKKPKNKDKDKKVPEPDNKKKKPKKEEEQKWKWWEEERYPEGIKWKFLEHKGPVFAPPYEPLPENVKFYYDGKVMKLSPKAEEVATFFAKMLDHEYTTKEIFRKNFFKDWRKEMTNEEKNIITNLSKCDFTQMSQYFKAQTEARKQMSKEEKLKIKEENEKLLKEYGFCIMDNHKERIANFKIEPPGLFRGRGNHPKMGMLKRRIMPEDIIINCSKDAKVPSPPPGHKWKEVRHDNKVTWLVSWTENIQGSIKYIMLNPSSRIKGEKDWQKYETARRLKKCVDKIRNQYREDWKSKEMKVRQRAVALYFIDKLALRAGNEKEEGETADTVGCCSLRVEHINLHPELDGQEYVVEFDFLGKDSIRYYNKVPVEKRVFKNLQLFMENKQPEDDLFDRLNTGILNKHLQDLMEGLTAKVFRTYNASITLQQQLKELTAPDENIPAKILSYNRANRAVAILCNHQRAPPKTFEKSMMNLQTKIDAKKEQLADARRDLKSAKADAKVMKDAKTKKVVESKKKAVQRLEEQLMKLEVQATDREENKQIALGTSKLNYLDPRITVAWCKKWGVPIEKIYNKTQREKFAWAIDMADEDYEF
Description: Inhibition of recombinant human topoisomerase-1-mediated relaxation of supercoiled pBR322 DNA at 500 uM after 30 mins by ethidium bromide staining based assay. In short, it runs like this: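 Reactions stopped with loading buffer containing 0.5% SDS, bromophenol blue and 15% glycerol. Products run on a horizontal 0.8% agarose gel in 1× TAE at 4 V/cm for 40 min at room temperature. Gel stained with ethidium bromide and imaged.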

For data set [5], the system named is HepG2. Description: Cell cycle arrest in human HepG2 cells accumulation at S phase at 1 uM after 24 hrs by propidium iodide staining-based flow cytometric analysis (reference value: 45.44%). The data set is classed as functional. In short, it runs like this: (§2)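 HepG2 seeded at 2 × 10⁵ cells/well in DMEM + 10% FBS. Treated 24 h at 1, 2.5 or 5 µM. Fixed overnight in cold 75% ethanol at 4 °C, RNase-treated 30 min at 37 °C, then propidium iodide-stained 30 min in the dark. Analysed by flow cytometry. Mean ± SD; representative of three independent experiments.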
(In general: A flow cytometer gives signals particle by particle.)

In data set [6] the test system is HepG2. Description: Antitumor activity against human HepG2 cells xenografted in BALB/C nude mouse assessed as tumor volume at 40 mg/kg, ip treated twice per week for 25 days (reference value: 1185.78 +/- 137.44 mm3). The data set is classed as functional.
For data set [7], the system named is HepG2. Description: Antitumor activity against human HepG2 cells xenografted in BALB/C nude mouse assessed as tumor weight at 40 mg/kg, ip treated twice per week for 25 days (reference value: 0.84 +/- 0.09 g). The data set is classed as functional. In short, it runs like this:
(§3)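 Female BALB/c nude mice, 5–6 weeks old, with subcutaneous flank xenografts of 8 × 10⁶ HepG2 cells. Randomized when tumors reached ~150–200 mm³. Dosed ip twice weekly for 25 days at 40 mg/kg; vehicle was saline with 10% DMSO (n = 6 vehicle, n = 5 per treated group). Caliper measurements every other day, volume = 0.5 × L × W². Tumors excised and weighed at end. Mean ± SD; t-test versus vehicle.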
In general terms: In xenograft studies the graft and the host belong to different species.

The subject of data set [8] is HepG2. Description: Cell cycle arrest in human HepG2 cells accumulation at S phase at 5 uM after 24 hrs by propidium iodide staining-based flow cytometric analysis (reference value: 45.44%). Format: functional. In short, it runs like this: as §2
Data set [9] deals with HepG2. Kind of data set: Antitumor activity against human HepG2 cells xenografted in BALB/C nude mouse assessed as tumor growth at 40 mg/kg, ip treated twice per week for 25 days relative to control. Format: functional. In short, it runs like this:
as §3

The subject of data set [10] is HepG2. Kind of data set: Cell cycle arrest in human HepG2 cells accumulation at S phase at 2.5 uM after 24 hrs by propidium iodide staining-based flow cytometric analysis (reference value: 45.44%). The data set is classed as functional. In short, it runs like this:
as §2

Data set [11] deals with HepG2. Description: Cell cycle arrest in human HepG2 cells accumulation at G1 phase at 2 to 6 mM after 24 hrs by propidium iodide staining-based flow cytometric analysis. The data set is classed as functional. In short, it runs like this:
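HepG2 cells were seeded at 2 × 10⁵ per well in DMEM with 10% FBS and treated at three concentrations (2, 4, 6) for 24 h. Cells were fixed in cold 75% ethanol at 4 °C overnight, washed in PBS, then given RNase at 37 °C for 30 min and propidium iodide in the dark for 30 min. Read by flow cytometry; mean SD; three independent experiments.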

The test system of data set [12] is Mus musculus. Description: Toxicity against BALB/C nude mouse xenografted with human HepG2 cells assessed as body weight loss at 40 mg/kg, ip treated twice per week measured at day 19 post dose. The data set is classed as organism-based. The conditions noted are these: in vivo. In short, it runs like this:
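HepG2 subcutaneous xenografts (8 × 10⁶ cells, flank) in female BALB/c nude mice aged 5–6 weeks. At ~150–200 mm³ tumors, ip dosing at 40 mg/kg twice weekly for 25 days; vehicle was saline with 10% DMSO. Body weight tracked every other day from day 1 to day 25. Mean ± SD; t-test versus vehicle.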

Calls of active or inactive are those of the source. No cut-off for these calls is given here.

What is called IC50 is the midpoint of a concentration-inhibition curve. As to `COC(=O)CCC[C@@H]1[C@H]2CCCN3CCC[C@H](CN1Cc1cn(Cc4ccc5ccccc5c4)c4ccccc14)[C@@H]23`, the 50% inhibitory concentration (IC50) is 8.6 µM in data set [1], 7.8 µM in data set [2] and 24 µM in data set [3]. For the same compound, the inhibition entry in data set [4] is “Active”.

A word on the T/C: it is the ratio of treated to control. On to `OCCCC[C@@H]1[C@H]2CCCN3CCC[C@H](CN1Cc1cn(Cc4ccc(Br)cc4)c4ccccc14)[C@@H]23`, for which the Activity in data set [5] is 55.77%; in [6] it was 737.04 mm3; in data set [7], 0.61 g; in data set [8], 64.17%; in [10], 60.68%. For the same compound, the IC50 in [1] came to 3.1 µM; in data set [2], 3.5 µM; in data set [3] it was 22.1 µM. Besides, in data set [4], the inhibition entry is “Active”. Also, the T/C in data set [9] came to 55.99%.

With `O=C1CCC[C@@H]2[C@H]3CCCN4CCC[C@H](CN12)[C@@H]34` [SOPHORIDINE], the figures for the half-maximal inhibitory concentration (IC50) in data set [2] and in data set [3] were 5380 µM and 5840 µM, respectively. For the same compound, the Activity in data set [6] was 1204.27 mm3; in data set [7], 0.97 g. Further, the outcome in data set [11] was Active. Also, the T/C in data set [9] amounted to 93.38%.

As for `CCc1c2c(nc3ccc(OC(=O)N4CCC(N5CCCCC5)CC4)cc13)-c1cc3c(c(=O)n1C2)COC(=O)[C@]3(O)CC` [IRINOTECAN], the Activity entry in data set [12] is reported as “Toxic”; in data set [7] it was 0.47 g. The T/C in data set [9] is reported as 35.08%.

On to `COC(=O)CCC[C@@H]1[C@H]2CCCN3CCC[C@H](CN1Cc1cn(Cc4ccccc4)c4ccccc14)[C@@H]23`, for which the half-maximal inhibitory concentration (IC50) was found to be 5.5 µM in data set [1], 3.3 µM in [2] and 43.4 µM in data set [3]. Also, the inhibition entry in [4] is “Active”.

Turning to `OCCCC[C@@H]1[C@H]2CCCN3CCC[C@H](CN1Cc1cn(Cc4ccccc4)c4ccccc14)[C@@H]23`, the IC50 in data set [1] is 2.3 µM; in data set [2], 2.2 µM; in [3] it was 33.7 µM. The inhibition result in [4] is “Active”.

As to `COC(=O)CCC[C@@H]1[C@H]2CCCN3CCC[C@H](CN1Cc1cn(Cc4ccc(C(F)(F)F)cc4)c4ccccc14)[C@@H]23`, the 50% inhibitory concentration (IC50) in data set [1] came to 6.1 µM; in data set [2], 4.8 µM; in [3] it was 7.4 µM.

As for `COC(=O)CCC[C@@H]1[C@H]2CCCN3CCC[C@H](CN1Cc1c[nH]c4ccc([N+](=O)[O-])cc14)[C@@H]23`, the 50% inhibitory concentration (IC50) in [1], in data set [2] and in data set [3] was > 50 µM in each case.

Consider `COC(=O)CCC[C@@H]1[C@H]2CCCN3CCC[C@H](CN1Cc1cn(Cc4c(Cl)cccc4Cl)c4ccccc14)[C@@H]23`, for which the half-inhibitory concentration (IC50) in data set [1] worked out at 8.5 µM; in data set [2], 6.7 µM; in data set [3], 3.7 µM.

Turning to `COC(=O)CCC[C@@H]1[C@H]2CCCN3CCC[C@H](CN1Cc1c[nH]c4ccc(OC)cc14)[C@@H]23`, the IC50 in data set [1], in data set [2] and in [3] was > 50 µM in each case.

As for `COC(=O)CCC[C@@H]1[C@H]2CCCN3CCC[C@H](CN1Cc1c[nH]c4ccc(F)cc14)[C@@H]23`, the IC50 in data set [1], in data set [2] and in data set [3] was > 50 µM in each case.

`COC(=O)CCC[C@@H]1[C@H]2CCCN3CCC[C@H](CN1Cc1c[nH]c4ccccc14)[C@@H]23`: the IC50 worked out at 36.5 µM in data set [1], 12.1 µM in data set [2] and 27.8 µM in data set [3].

For `COC(=O)CCC[C@@H]1[C@H]2CCCN3CCC[C@H](CN1Cc1c[nH]c4ccc(Br)cc14)[C@@H]23`, the IC50 in data set [1] came to 31.8 µM; in data set [2], 20.2 µM; in [3], 39.9 µM.

Regarding `COC(=O)CCC[C@@H]1[C@H]2CCCN3CCC[C@H](CN1Cc1cn(Cc4ccc(Cl)cc4)c4ccccc14)[C@@H]23`, the results for the half-maximal inhibitory concentration (IC50) in [1], in data set [2] and in [3] were 6.5 µM, 4.6 µM and 5.2 µM, respectively. Further, in data set [4], the inhibition entry is “Active”.

For `CC[C@@]1(O)C(=O)OCc2c1cc1n(c2=O)Cc2cc3ccccc3nc2-1` [CAMPTOTHECIN], the values for the IC50 in data set [1], in data set [2] and in data set [3] were 13.2 µM, 0.1 µM and 5.5 µM, respectively.

Take `COC(=O)CCC[C@@H]1[C@H]2CCCN3CCC[C@H](CN1Cc1cn(Cc4ccc(C(F)(F)F)cc4)c4ccc(F)cc14)[C@@H]23`: the figures for the IC50 in [1], in data set [2] and in data set [3] were 7.7 µM, 6.9 µM and 12.8 µM, respectively.

Source of the values: ChEMBL document CHEMBL4152337, “Novel indolo-sophoridinic scaffold as Topo I inhibitors: Design, synthesis and biological evaluation as anticancer agents” (Eur J Med Chem, 2018).
